Experiments:
[1] = target: T1, Indoleamine 2,3-dioxygenase 1 (Homo sapiens, UniProt P14902); assay: Inhibition of IDO1 in recombinant IFN-gamma induced human HeLa cells incubated for 18 hrs by fluorescence microplate reader assay
How it was run: (§1)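 HeLa (human) or M109 (murine) cells induced with IFNγ to express IDO1, then cellular IDO1 activity measured; values are the average of N = 2 unless noted.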

[2] = Metabolic stability in rat liver microsomes assessed as parent compound remaining at 0.5 uM after 10 mins; format: ADME, Microsome; conditions: read-out: Stabilty
How it was run: (§2)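 Parent compound at 0.5 μM incubated 10 min with 1 mg/mL human, mouse or rat liver microsomes; fraction of parent remaining reported; average of N = 2 unless noted.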

[3] = target: T1, Indoleamine 2,3-dioxygenase 1; assay: Inhibition of IDO1 in IFN-gamma/LPS induced human whole blood assessed as tryptophan/kynurenine level measured after 18 hrs by RapidFire mass spectrometry; format: tissue-based
[4] = Permeability across apical to basolateral side in human Caco2 cells; format: ADME, cell-based; conditions: Caco-2, read-out: permeability
[5] = Metabolic stability assessed as rat UGT -mediated metabolism by measuring half life; format: ADME
[6] = Metabolic stability in human liver microsomes assessed as parent compound remaining at 0.5 uM after 10 mins; format: ADME, Microsome; conditions: read-out: Stabilty; how it was run: as §2
Cytochrome P450 2D6 = Cytochrome P450 2D6 (Homo sapiens, UniProt P10635); assay: Inhibition of recombinant human CYP2D6; format: ADME
Sequence of Cytochrome P450 2D6 (P10635 whole entry): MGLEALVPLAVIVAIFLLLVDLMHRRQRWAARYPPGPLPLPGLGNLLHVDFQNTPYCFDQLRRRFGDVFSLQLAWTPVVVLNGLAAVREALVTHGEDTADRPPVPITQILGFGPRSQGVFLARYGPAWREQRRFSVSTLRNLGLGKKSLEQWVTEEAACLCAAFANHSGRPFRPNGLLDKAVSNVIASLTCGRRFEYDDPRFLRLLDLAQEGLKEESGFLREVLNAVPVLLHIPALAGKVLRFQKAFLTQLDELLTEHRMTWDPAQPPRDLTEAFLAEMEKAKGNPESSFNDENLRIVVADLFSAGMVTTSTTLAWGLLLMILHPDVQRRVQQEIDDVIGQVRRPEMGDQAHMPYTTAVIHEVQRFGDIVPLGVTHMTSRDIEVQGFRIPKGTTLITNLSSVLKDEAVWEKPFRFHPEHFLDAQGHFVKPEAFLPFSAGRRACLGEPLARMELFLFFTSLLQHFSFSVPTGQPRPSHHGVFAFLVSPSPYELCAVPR

[7] = Metabolic stability assessed as dog UGT -mediated metabolism by measuring half life; format: ADME, Canis lupus familiaris
[8] = Metabolic stability assessed as dog CYP-mediated metabolism by measuring half life; format: ADME, Canis lupus familiaris
[9] = Permeability across basolateral to apical side in human Caco2 cells; format: ADME, cell-based; conditions: Caco-2, read-out: permeability
[10] = Metabolic stability assessed as human UGT-mediated metabolism by measuring half life; format: ADME
[11] = Permeability at pH 5.5 by PAMPA; format: ADME; conditions: read-out: permeability
[12] = Metabolic stability in mouse liver microsomes assessed as parent compound remaining at 0.5 uM after 10 mins; format: ADME, Microsome; conditions: read-out: Stabilty; how it was run: as §2
[13] = Metabolic stability assessed as cynomolgus monkey UGT -mediated metabolism by measuring half life; format: ADME, Macaca fascicularis
[14] = target: Indoleamine 2,3-dioxygenase 1 (Mus musculus, UniProt P28776); assay: Inhibition of IDO1 in recombinant IFN-gamma induced mouse M109 cells incubated for 18 hrs by fluorescence microplate reader assay; format: cell-based; how it was run: as §1
Sequence of Indoleamine 2,3-dioxygenase 1 (Mus musculus, UniProt P28776) (P28776 whole entry): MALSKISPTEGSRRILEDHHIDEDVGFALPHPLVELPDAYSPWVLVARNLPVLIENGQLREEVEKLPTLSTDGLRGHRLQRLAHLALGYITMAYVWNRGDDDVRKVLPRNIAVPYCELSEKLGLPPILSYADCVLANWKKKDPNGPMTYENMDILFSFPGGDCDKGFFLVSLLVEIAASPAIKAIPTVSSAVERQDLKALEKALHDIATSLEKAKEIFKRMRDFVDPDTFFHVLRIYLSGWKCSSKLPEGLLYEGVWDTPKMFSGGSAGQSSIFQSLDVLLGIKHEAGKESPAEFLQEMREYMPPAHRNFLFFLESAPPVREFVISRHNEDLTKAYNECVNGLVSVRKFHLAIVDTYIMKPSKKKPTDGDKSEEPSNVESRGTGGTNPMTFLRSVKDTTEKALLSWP

Cytochrome P450 3A4 = Cytochrome P450 3A4 (Homo sapiens, UniProt P08684); assay: Inhibition of recombinant human CYP3A4; format: ADME
Sequence of Cytochrome P450 3A4 (P08684 whole entry): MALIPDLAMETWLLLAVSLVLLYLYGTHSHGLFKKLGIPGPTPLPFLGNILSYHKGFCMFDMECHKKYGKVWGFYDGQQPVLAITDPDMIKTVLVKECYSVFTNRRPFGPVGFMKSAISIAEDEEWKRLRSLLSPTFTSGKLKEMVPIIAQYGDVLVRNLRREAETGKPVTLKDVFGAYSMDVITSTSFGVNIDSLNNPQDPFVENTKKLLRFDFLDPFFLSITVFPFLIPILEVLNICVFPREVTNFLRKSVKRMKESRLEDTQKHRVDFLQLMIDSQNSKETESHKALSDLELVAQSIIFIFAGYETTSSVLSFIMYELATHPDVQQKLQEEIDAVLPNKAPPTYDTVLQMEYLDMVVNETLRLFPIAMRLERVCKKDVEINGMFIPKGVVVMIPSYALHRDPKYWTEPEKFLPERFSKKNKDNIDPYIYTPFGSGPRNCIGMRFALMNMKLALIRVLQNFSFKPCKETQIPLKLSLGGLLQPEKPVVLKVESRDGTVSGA

[15] = Metabolic stability assessed as human CYP-mediated metabolism by measuring half life; format: ADME
[16] = Permeability at pH 7.4 by PAMPA; format: ADME; conditions: read-out: permeability
[17] = Metabolic stability assessed as mouse UGT -mediated metabolism by measuring half life; format: ADME
Cytochrome P450 1A2 = target: T2, Cytochrome P450 1A2 (Homo sapiens, UniProt P05177); assay: Inhibition of recombinant human CYP1A2; format: ADME
T2 sequence (P05177 whole entry): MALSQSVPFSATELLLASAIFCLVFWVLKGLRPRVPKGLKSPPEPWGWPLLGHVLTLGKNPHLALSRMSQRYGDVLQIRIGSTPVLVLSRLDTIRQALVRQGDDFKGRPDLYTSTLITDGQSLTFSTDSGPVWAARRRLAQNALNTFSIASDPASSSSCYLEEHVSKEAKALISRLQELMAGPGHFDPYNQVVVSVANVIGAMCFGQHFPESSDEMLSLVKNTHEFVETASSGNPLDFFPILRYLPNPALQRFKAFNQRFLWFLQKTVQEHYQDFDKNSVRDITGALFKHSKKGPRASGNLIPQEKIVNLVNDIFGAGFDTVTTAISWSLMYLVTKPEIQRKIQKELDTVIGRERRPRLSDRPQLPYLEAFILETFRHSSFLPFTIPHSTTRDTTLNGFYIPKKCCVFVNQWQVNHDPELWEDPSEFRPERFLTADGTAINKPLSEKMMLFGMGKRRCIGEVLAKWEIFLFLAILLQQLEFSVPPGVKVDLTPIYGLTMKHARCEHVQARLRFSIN

Cytochrome P450 2C19 = Cytochrome P450 2C19 (Homo sapiens, UniProt P33261); assay: Inhibition of recombinant human CYP2C19; format: ADME
Sequence of Cytochrome P450 2C19 (P33261 whole entry): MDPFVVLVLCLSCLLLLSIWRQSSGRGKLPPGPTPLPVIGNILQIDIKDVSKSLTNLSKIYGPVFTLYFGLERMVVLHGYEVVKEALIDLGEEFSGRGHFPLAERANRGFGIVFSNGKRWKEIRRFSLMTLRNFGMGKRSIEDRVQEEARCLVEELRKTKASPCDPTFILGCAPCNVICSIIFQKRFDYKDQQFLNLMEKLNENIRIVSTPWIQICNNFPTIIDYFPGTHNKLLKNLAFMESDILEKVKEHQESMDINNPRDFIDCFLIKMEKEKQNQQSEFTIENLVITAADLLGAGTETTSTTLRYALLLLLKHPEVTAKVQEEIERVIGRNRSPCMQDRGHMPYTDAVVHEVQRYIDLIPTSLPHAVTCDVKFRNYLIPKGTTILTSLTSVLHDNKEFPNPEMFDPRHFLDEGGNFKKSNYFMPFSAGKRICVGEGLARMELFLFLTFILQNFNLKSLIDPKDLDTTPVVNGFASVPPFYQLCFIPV

Cytochrome P450 2C8 = target: T3, Cytochrome P450 2C8 (Homo sapiens, UniProt P10632); assay: Inhibition of recombinant human CYP2C8; format: ADME
T3 sequence (P10632 whole entry): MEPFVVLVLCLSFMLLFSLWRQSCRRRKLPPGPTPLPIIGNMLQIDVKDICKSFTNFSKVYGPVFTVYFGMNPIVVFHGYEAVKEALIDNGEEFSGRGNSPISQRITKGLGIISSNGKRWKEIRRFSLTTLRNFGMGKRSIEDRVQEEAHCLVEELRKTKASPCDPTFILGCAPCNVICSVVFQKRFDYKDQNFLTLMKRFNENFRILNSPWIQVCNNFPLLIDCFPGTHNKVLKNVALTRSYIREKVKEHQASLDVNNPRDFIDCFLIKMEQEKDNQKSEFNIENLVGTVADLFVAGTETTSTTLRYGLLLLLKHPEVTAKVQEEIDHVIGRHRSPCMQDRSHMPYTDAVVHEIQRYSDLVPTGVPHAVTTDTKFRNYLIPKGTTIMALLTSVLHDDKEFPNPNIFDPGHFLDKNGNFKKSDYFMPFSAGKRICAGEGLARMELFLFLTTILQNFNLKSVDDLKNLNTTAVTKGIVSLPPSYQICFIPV

Cytochrome P450 2C9 = Cytochrome P450 2C9 (Homo sapiens, UniProt P11712); assay: Inhibition of recombinant human CYP2C9; format: ADME
Sequence of Cytochrome P450 2C9 (P11712 whole entry): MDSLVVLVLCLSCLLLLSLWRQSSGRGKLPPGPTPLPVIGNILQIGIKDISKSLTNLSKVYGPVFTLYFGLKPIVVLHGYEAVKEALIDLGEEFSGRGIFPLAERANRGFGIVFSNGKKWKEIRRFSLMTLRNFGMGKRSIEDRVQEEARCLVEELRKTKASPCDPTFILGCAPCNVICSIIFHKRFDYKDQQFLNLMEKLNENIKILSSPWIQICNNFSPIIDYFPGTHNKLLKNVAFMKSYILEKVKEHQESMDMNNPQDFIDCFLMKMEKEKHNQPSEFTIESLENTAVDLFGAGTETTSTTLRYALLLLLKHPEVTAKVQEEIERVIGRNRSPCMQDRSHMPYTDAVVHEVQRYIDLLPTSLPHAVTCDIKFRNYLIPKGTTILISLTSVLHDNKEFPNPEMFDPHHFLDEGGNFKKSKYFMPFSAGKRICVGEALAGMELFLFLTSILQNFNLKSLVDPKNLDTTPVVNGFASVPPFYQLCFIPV

[18] = Metabolic stability assessed as rat CYP-mediated metabolism by measuring half life; format: ADME
[19] = AUC (0 to 24 hrs) in mouse xenografted with human SKOV3 cells assessed in tumor at 20 mg/kg, po qd for 5 days measured upto 24 hrs after dosing; format: ADME, organism-based; parameters: route oral, dose 20 mg/kg, time 5 day
How it was run: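 nu/nu nude mice carrying SKOV3 tumors grown 2 weeks; dosed QD for 5 days starting day 14. On day 18, tumor sampled at 2, 6 and 24 h for drug level and kynurenine. […] Kyn reduction measured at steady state after the 5th dose, taken as area under the Kyn concentration–time curve 0–24 h versus vehicle control.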

[20] = Metabolic stability assessed as cynomolgus monkey CYP-mediated metabolism by measuring half life; format: ADME, Macaca fascicularis
[21] = Metabolic stability assessed as mouse CYP-mediated metabolism by measuring half life; format: ADME

T1 sequence (P14902 whole entry): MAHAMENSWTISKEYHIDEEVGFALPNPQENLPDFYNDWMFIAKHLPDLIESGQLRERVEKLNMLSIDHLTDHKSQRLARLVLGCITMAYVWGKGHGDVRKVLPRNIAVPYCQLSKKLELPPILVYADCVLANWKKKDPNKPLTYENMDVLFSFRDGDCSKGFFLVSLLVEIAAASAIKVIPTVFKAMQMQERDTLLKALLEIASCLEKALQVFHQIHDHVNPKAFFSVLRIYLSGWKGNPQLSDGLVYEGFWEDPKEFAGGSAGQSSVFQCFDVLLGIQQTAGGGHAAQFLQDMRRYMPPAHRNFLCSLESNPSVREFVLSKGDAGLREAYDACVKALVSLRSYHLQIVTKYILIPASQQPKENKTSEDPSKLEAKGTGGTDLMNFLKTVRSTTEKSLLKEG

C[C@@H](c1nc2ccc(Cl)cc2[nH]1)[C@H]1CC[C@@H](c2ccnc3ccc(F)cc32)CC1
IC50 [1]: 3 nM
remaining at 10 min, 0.5 µM [2]: 8%
IC50 [3]: 32 nM

CCC(c1nc2ncc(Cl)cc2[nH]1)[C@H]1CC[C@@H](c2ccnc3ccc(C(F)(F)F)cc32)CC1 (some centres undefined)
Papp A→B [4]: 11.3 ×10⁻⁶ cm/s
IC50 [1]: 2 nM
half-life [5]: 1.78 h
remaining at 10 min, 0.5 µM [6]: 81%
IC50 (Cytochrome P450 2D6): 4280 nM
half-life [7]: 1.75 h
half-life [8]: 0.683 h
Papp B→A [9]: 6.6 ×10⁻⁶ cm/s
half-life [10]: 1.58 h
Papp [11]: 238 ×10⁻⁶ cm/s
remaining at 10 min, 0.5 µM [12]: 57%
half-life [13]: > 2 h
IC50 [14]: 3 nM
IC50 (Cytochrome P450 3A4): 1930 nM
half-life [15]: 0.9 h
Papp [16]: 263 ×10⁻⁶ cm/s
remaining at 10 min, 0.5 µM [2]: 81%
half-life [17]: > 2 h
IC50 (Cytochrome P450 1A2): 2550 nM
IC50 (Cytochrome P450 2C19): 1130 nM
IC50 (Cytochrome P450 2C8): 1470 nM
IC50 (Cytochrome P450 2C9): 242 nM
half-life [18]: 1 h
AUC at 120 h [19]: 43.6 µM·h
IC50 [3]: 21 nM
half-life [20]: 0.35 h
half-life [21]: 0.283 h

C[C@@H](c1ncc(-c2ccc(Cl)cc2)o1)[C@H]1CC[C@@H](c2ccnc3ccc(F)cc32)CC1
IC50 [1]: 495 nM
remaining at 10 min, 0.5 µM [6]: 97%
remaining at 10 min, 0.5 µM [12]: 78%
IC50 [14]: 631 nM
remaining at 10 min, 0.5 µM [2]: 62%

CCOCC(Nc1nnc(-c2ccc(OC)cc2)o1)[C@H]1CC[C@@H](c2ccnc3ccc(C(F)(F)F)cc32)CC1 (some centres undefined)
IC50 [1]: 13 nM
remaining at 10 min, 0.5 µM [6]: 60%
remaining at 10 min, 0.5 µM [12]: 41%
IC50 [14]: 57 nM
remaining at 10 min, 0.5 µM [2]: 53%
IC50 [3]: 96 nM

CCC(Nc1nnc(-c2ccc(OC)cc2)o1)[C@H]1CC[C@@H](c2ccnc3ccc(C(F)(F)F)cc32)CC1 (some centres undefined)
IC50 [1]: 3 nM
remaining at 10 min, 0.5 µM [6]: 83%
remaining at 10 min, 0.5 µM [12]: 39%
IC50 [14]: 6 nM
remaining at 10 min, 0.5 µM [2]: 100%
IC50 [3]: 50 nM

C[C@@H](c1nc2ncc(Cl)cc2[nH]1)[C@H]1CC[C@@H](c2ccnc3ccc(F)cc32)CC1
IC50 [1]: 4 nM
remaining at 10 min, 0.5 µM [6]: 67%
remaining at 10 min, 0.5 µM [12]: 22%
IC50 [14]: 36 nM
remaining at 10 min, 0.5 µM [2]: 17%
IC50 [3]: 39 nM

C[C@@H](c1nnc(-c2ccc(Cl)cc2)o1)[C@H]1CC[C@@H](c2ccnc3ccc(F)cc32)CC1
IC50 [1]: 239 nM
remaining at 10 min, 0.5 µM [6]: 68%
remaining at 10 min, 0.5 µM [12]: 41%
IC50 [14]: 348 nM
remaining at 10 min, 0.5 µM [2]: 23%

C[C@@H](c1nc2ccc(F)cc2[nH]1)[C@H]1CC[C@@H](c2ccnc3ccc(F)cc32)CC1
IC50 [1]: 3 nM
remaining at 10 min, 0.5 µM [6]: 42%
remaining at 10 min, 0.5 µM [12]: 5%
IC50 [14]: 22 nM
remaining at 10 min, 0.5 µM [2]: 0%

COCC(Nc1nnc(-c2ccc(OC)cc2)o1)[C@H]1CC[C@@H](c2ccnc3ccc(F)cc32)CC1 (some centres undefined)
IC50 [1]: 3 nM
remaining at 10 min, 0.5 µM [6]: 57%
remaining at 10 min, 0.5 µM [12]: 19%
IC50 [14]: 44 nM
remaining at 10 min, 0.5 µM [2]: 24%
IC50 [3]: 31 nM

COc1ccc(Nc2nnc([C@H](C)[C@H]3CC[C@@H](c4ccnc5ccc(F)cc54)CC3)o2)cc1
IC50 [1]: 165 nM
remaining at 10 min, 0.5 µM [6]: 18%
remaining at 10 min, 0.5 µM [12]: 2%
IC50 [14]: 451 nM
remaining at 10 min, 0.5 µM [2]: 0.4%
